# Screens deposited in PubChem BioAssay by several laboratories.
# CendR NRP1 mod – alters CendR peptide binding to human NRP-1; FAM-RPARPAR peptide binding to NRP-1, fluorescence polarization; O14786; AID 602438; 360,000 tested, 0.85% active; inhibition, % at 25 µM;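 active means inhibition or corrected inhibition above about 18%, plus a signal ratio from 0.5 to 1.5, limit read from the data, passing the limit was not always enough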
# Target sequence (O14786 whole entry, looked up): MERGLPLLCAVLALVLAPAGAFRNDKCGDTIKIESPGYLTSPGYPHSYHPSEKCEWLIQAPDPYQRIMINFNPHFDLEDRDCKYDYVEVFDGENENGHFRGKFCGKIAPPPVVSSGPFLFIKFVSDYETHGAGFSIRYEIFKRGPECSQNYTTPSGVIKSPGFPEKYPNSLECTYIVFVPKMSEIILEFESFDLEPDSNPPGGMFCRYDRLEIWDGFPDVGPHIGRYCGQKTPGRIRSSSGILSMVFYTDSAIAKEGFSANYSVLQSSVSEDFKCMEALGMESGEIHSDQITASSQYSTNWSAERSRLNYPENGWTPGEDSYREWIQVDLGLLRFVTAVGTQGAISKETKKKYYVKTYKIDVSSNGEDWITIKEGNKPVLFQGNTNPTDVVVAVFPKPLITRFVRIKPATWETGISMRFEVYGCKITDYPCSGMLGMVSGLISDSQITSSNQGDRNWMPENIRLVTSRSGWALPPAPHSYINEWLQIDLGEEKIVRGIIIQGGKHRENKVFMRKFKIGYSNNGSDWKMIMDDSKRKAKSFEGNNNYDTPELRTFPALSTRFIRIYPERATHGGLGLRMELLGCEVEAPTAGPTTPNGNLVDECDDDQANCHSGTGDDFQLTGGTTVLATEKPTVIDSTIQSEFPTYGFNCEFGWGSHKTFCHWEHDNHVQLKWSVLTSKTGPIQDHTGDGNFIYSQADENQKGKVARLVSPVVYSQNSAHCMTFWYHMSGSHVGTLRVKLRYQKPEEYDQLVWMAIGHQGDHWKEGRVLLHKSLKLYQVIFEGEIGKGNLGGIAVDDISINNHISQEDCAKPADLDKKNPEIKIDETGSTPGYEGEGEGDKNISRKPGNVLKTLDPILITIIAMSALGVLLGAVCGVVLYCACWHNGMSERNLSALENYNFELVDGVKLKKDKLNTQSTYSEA
# T cruzi repl – blocks replication of Trypanosoma cruzi. inhibition, % (concentration not given with the values). T. cruzi beta-gal in NIH3T3, luminescence, 90 h. 300,000 tested, 1.4% active;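 active means mean inhibition across valid replicates above about 55%, limit read from the data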;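 further: signal also drops with host cell toxicity which is not excluded here; 0% = plate median of DMSO wells and 100% = zero luminescence signal; higher percent means less beta-gal luminescence so fewer parasites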
#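 Incubation – ≥90 h infection period, 3 h prior cell attachment · System – NIH/3T3 fibroblasts plus reporter T. cruzi · Doses – compound pinned at 50 nL/well, DMSO · Read-out basis – percent inhibition of parasite-derived β-gal signal · Signal – luminescent β-galactosidase signal after 60 min lysis · Also added – 5000 T. cruzi trypomastigotes/well · Medium – Low-serum DMEM with 2% FBS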
# HIF act – HIF pathway transcriptional activation. activation, % at 7.5 µM (by protocol). 300,000 tested, 0.32% active. U2OS HRE-luciferase reporter, luminescence; normalized: DMSO 0%, desferrioxamine 100%. AID 1910;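 active means mean activation of at least 10% of the iron chelator positive control signal, with at least half of replicates also reaching 10%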
# V-ATPase pHluor – regulators of yeast V-ATPase proton transport; S. cerevisiae, pHLuorin cytosolic pH fluorescence; response, % at 10 µM; 350,000 tested, 0.37% active; AID 504577; in the data active means response mostly above about 7.3%, no sharp cut-off; inactive means mostly below about 5.4%; further: actives read high
# Yeast superoxide – yeast age-related superoxide inhibition as caloric restriction mimetic | AID 2690 | 330,000 tested, 0.18% active | superoxide response (% of plate mean), % at 10 µM | S. cerevisiae aged cells, superoxide DHE fluorescence; stronger effect = lower value;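 active means superoxide response under a set limit, about three screen SD below normal, cut at about 65% in these data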;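 further: yeast aged for seven days with compound at 30 °C before DHE staining; 100% = average MFI of all compound-treated wells on the plate with controls excluded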
# AI-2 QS modul – Vibrio harveyi AI-2 quorum sensing modulation; activity change, % at 7.5 µM; 300,000 tested, 0.4% active; AID 2094; Vibrio harveyi JMH597 AI-2 luminescence/OD600 ratio, 9 h; stronger effect = lower value; strain lacks LuxN and CqsS sensors; 0 = neutral-control median; in the data active means activity change below about -75%, passing the limit was not always enough;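 further: luminescence divided by OD600 gain over 9 h not by final OD600 alone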
# An asterisk follows results filed as active; . = not tested or not shown. This is a sample that favours compounds with a hit; in the whole collection about 3% have one here.
SMILES,CendR NRP1 mod,T cruzi repl,HIF act,V-ATPase pHluor,Yeast superoxide,AI-2 QS modul
O=C(CCS(=O)(=O)c1ccccc1)N(CCCN1CCOCC1)c1nc2c(F)cccc2s1,-15,55*,2,-4,77,-3
Oc1ccccc1/C=N/Nc1nc2ccccc2o1,-10,56*,26*,11,94,32
CCN1c2ccccc2-c2nc3ccccc3n2C1c1ccccn1 (centres undefined),39*,-24,-1,5,105,0
COc1cc2c(C#N)c(N3CCN(C)CC3)nc(N)c2c(N)n1,-10,4,1,-3,102,1
COc1cccc(-c2nnc(SCC(=O)N(C(C)C)C(C)C)o2)c1,-3,10,0,1,110,17
COc1ccc(Cl)cc1Cn1c(C)c(C(=O)NCc2ccccc2C(F)(F)F)sc1=O,-19,.,.,.,.,.
CCOc1ccc(NC(=O)CCn2ccnc2)cc1,3,1,-19,-1,104,18
N#C/C(=C/c1ccc(N2CCCCCC2)o1)c1ccc(F)cc1,-146,58*,-2,-4,94,25
Cc1cc(Br)cn2c(Cc3ccccc3)c(C3CCCCC3)nc12,13,.,.,.,.,.
Cc1cc(C)c(S(=O)(=O)c2ccccc2C)c(Cl)n1,6,55*,0,7,84,10
O=C(CC(Sc1ccc(Br)cc1)C(=O)O)c1ccc(F)cc1 (centres undefined),7,73*,-8,0,100,1
C=CCC(C#Cc1ccc(C)cc1)N(CC)CC (centres undefined),29*,-6,-1,-1,105,1
CN1C(=O)C(C)(C)c2cc(S(=O)(=O)NCCc3ccc(Cl)cc3)ccc21,2,-7,0,-2,104,36
O=C1C2C(c3ccccc3)C=CC(c3ccccc3)C2C(=O)N1CCCO (centres undefined),22*,12,-1,2,90,19
COCCC(=O)N1CCC(Oc2ccc(C(=O)NCc3csc(C)n3)cc2)CC1,1,-15,0,-1,67,1
COc1cc(CN2CCCC(C)C2)ccc1OCc1ccccc1 (centres undefined),1,35,0,6,102,26
CC1(C)CC(=O)C2=C(C1)OC(N)=C(C#N)C2c1ccccc1[N+](=O)[O-] (centres undefined),36*,-11,-1,-1,117,18
Cc1occc1C(=O)N/N=C/c1c(O)ccc2ccccc12,-7,25,91*,-4,103,-7
Oc1ccc(/C=N/NC(=S)Nc2cccnc2)c(O)c1O,-42,30,0,3,.,37
CCOC(=O)c1sc(SC)c(C(C)=O)c1C,6,6,0,3,106,1
COc1ccc(-c2cc(C3CCN(Cc4cccc(C(F)(F)F)c4)CC3)[nH]n2)cc1,-4,62*,0,-4,94,23
Cc1noc(NC(=O)c2cccc(C(F)(F)F)c2)c1Cl,4,37,0,4,105,-1
CCN(CC)c1ccc(/C=N/Nc2nc3ccccc3[nH]2)c(O)c1,5,59*,83*,8,92,42
CCN(CC)S(=O)(=O)c1ccc(C(=O)Oc2coc(CSc3nc(C)cc(C)n3)cc2=O)cc1,8,-12,-1,-4,98,30
O=C(Cc1cccc2ccccc12)NC(NC(=S)Nc1ccccc1Cl)C(Cl)(Cl)Cl (centres undefined),-20,45,0,3,119,8
SMILES,CendR NRP1 mod,T cruzi repl,HIF act,V-ATPase pHluor,Yeast superoxide,AI-2 QS modul
c1ccc2sc(N3CCOCC3)nc2c1,18,-11,2,4,112,13
CNc1cccc(-c2cc(OC)c(OC)c(OC)c2)n1,0,.,.,.,.,.
CCOc1nc(CC(C)C)c2c(c1C#N)CC(C)(C)OC2,-3,7,1,20*,103,4
O=C(NNC(=O)c1cnccn1)c1ccc(Cl)c(Cl)c1,2,-11,0,0,109,-288*
O=C1C=C(c2cc(F)ccc2F)C[C@@H](c2ccc(Cl)cc2)C1,10,.,.,-5,93,.
CN(C)CCCNc1cc(C(C)(C)C)nc2c(-c3ccccc3)cnn12,-4,56*,1,1,100,11
COc1ccc(S(=O)(=O)N2CCC(C(=O)NC3CC3)CC2)cc1C,16,-6,-33,3,90,.
Cc1ccc(/C=c2\sc3nc(-c4cccnc4)nn3c2=O)cc1,-8,-22,1,1,95,7
CNC(=S)NCCCc1ccccc1,2,-11,0,-2,95,19
COc1ccc2c(c1)sc(=NC(=O)CS(=O)(=O)c1ccc(F)cc1)n2C,-11,63*,0,6,83,7
CN(CC(O)CON=C1c2ccccc2-c2ccccc21)S(=O)(=O)c1ccc(Br)cc1 (centres undefined),-10,44,-1,-1,124,15
C=CCc1c(C)c(C#N)c2nc3ccccc3n2c1NCCN(C)C,17,49,0,-1,77,14
COc1ccc(/C=N/NC(=O)c2nn(-c3ccc(Cl)cc3)c(=O)c3c(N)scc23)cc1,30*,-8,-1,2,108,12
CC(C)(C)OC(=O)N(CCc1ccccc1)Cc1cccc(OCc2cccc(NC(=O)C3CC3)c2)c1,-3,.,.,6,.,.
COC(=O)/C=C/c1ccc2c(c1)S(=O)(=O)N(c1cccc(OC)c1)[C@H]2CC(=O)OC,16,3,0,0,96,-4
O=C(CCCCn1c(=O)c2ccccc2n(Cc2ccccc2)c1=O)NC1CCN(Cc2ccccc2)CC1,-18,59*,0,1,108,7
Cc1ccc2c(c1)S/C(=C/c1ccc[n+](C)c1)N2CCO,-6,57*,-1,3,110,22
NC(=O)C1=C[C@H](c2ccc(Br)cc2)C[C@H](OCc2ccc(CO)cc2)O1,26*,-8,2,-1,103,8
Cc1cccc(-n2nnc(C(=O)Nc3ccc(F)cc3)c2N)c1,8,-1,4,1,103,8
COCCNC(=S)NN(c1ccccc1)c1ccccc1,10,-16,0,0,94,40
